Active and inactive are the calls of the source. The calls are words filed in the database; no cut-off is given here.
How the values were obtained:
SK-MEL-1 [1] = assay: Cytotoxicity against human SK-MEL-1 cells assessed as reduction in cell viability after 72 hrs by MTT assay; type: functional, cell-based; settings: SK-MEL-1, 72 h
Summary of the method: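 1×10^4 exponentially growing cells were seeded with a range of compound concentrations for 72 h. MTT (0.5 mg/mL) was added for 4 h at 37 °C, and formazan was dissolved in 10% SDS/0.05 M HCl overnight at room temperature in the dark. A570 was read. IC50 was found by nonlinear regression for each experiment, with at least three independent experiments in triplicate.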

SK-MEL-1 [2] = assay: Cell cycle arrest in human SK-MEL-1 cells assessed as accumulation at sub-G1 phase at 3 uM after 24 hrs by propidium iodide staining-based flow cytometry (reference value: 4.5+/-1.6%); type: functional
SK-MEL-1 [3] = assay: Cell cycle arrest in human SK-MEL-1 cells assessed as accumulation at sub-G1 phase at 10 uM after 24 hrs by propidium iodide staining-based flow cytometry (reference value: 4.5+/-1.6%); type: functional
SK-MEL-1 [4] = assay: Cell cycle arrest in human SK-MEL-1 cells assessed as accumulation at sub-G1 phase at 30 uM after 24 hrs by propidium iodide staining-based flow cytometry (reference value: 4.5+/-1.6%); type: functional
SK-MEL-1 [5] = assay: Cell cycle arrest in human SK-MEL-1 cells assessed as accumulation at G1 phase at 3 uM after 24 hrs by propidium iodide staining-based flow cytometry (reference value: 61.5+/-1.7%); type: functional
SK-MEL-1 [6] = assay: Cell cycle arrest in human SK-MEL-1 cells assessed as accumulation at G1 phase at 10 uM after 24 hrs by propidium iodide staining-based flow cytometry (reference value: 61.5+/-1.7%); type: functional
SK-MEL-1 [7] = assay: Cell cycle arrest in human SK-MEL-1 cells assessed as accumulation at G1 phase at 30 uM after 24 hrs by propidium iodide staining-based flow cytometry (reference value: 61.5+/-1.7%); type: functional
SK-MEL-1 [8] = assay: Cell cycle arrest in human SK-MEL-1 cells assessed as accumulation at S phase at 3 uM after 24 hrs by propidium iodide staining-based flow cytometry (reference value: 17.7+/-0.4%); type: functional
SK-MEL-1 [9] = assay: Cell cycle arrest in human SK-MEL-1 cells assessed as accumulation at S phase at 10 uM after 24 hrs by propidium iodide staining-based flow cytometry (reference value: 17.7+/-0.4%); type: functional
SK-MEL-1 [10] = assay: Cell cycle arrest in human SK-MEL-1 cells assessed as accumulation at S phase at 30 uM after 24 hrs by propidium iodide staining-based flow cytometry (reference value: 17.7+/-0.4%); type: functional
SK-MEL-1 [11] = assay: Cell cycle arrest in human SK-MEL-1 cells assessed as accumulation at G2/M phase at 3 uM after 24 hrs by propidium iodide staining-based flow cytometry (reference value: 16.1+/-0.2%); type: functional
SK-MEL-1 [12] = assay: Cell cycle arrest in human SK-MEL-1 cells assessed as accumulation at G2/M phase at 10 uM after 24 hrs by propidium iodide staining-based flow cytometry (reference value: 16.1+/-0.2%); type: functional
SK-MEL-1 [13] = assay: Cell cycle arrest in human SK-MEL-1 cells assessed as accumulation at G2/M phase at 30 uM after 24 hrs by propidium iodide staining-based flow cytometry (reference value: 16.1+/-0.2%); type: functional
SK-MEL-1 [14] = assay: Induction of apoptosis in human SK-MEL-1 cells assessed as condensation of cell nuclei and chromatins at 30 uM after 24 hrs by bisbenzimide trihydrochloride staining-based fluorescent microscopic analysis; type: functional
Summary of the method: (§1)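 Cells were treated with 30 µM for 24 h, then stained with bisbenzimide trihydrochloride. Nuclear chromatin condensation and fragmentation were viewed by fluorescence microscopy.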

SK-MEL-1 [15] = assay: Induction of apoptosis in human SK-MEL-1 cells assessed as chromatin fragmentation at 30 uM after 24 hrs by bisbenzimide trihydrochloride staining-based fluorescent microscopic analysis; type: functional, cell-based; summary of the method: as §1
SK-MEL-1 [16] = assay: Induction of apoptosis in human SK-MEL-1 cells assessed as increase in caspase-3/7 activity by measuring DEVD-pNA substrate cleavage up to 30 uM after 24 hrs by Bradford dye binding assay; type: functional, cell-based
Summary of the method: (§2)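 After treatment, cells were lysed in 50 mM HEPES pH 7.4, 1 mM DTT, 0.1 mM EDTA, 0.1% CHAPS. Protein was quantified by Bradford and equal amounts were used. DEVD-pNA (caspase-3/7), IETD-pNA (caspase-8) or LEHD-pNA (caspase-9) cleavage was read as net A405 increase at 37 °C. Results are fold increase over control, means ± SE of three experiments in triplicate.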

SK-MEL-1 [17] = assay: Induction of apoptosis in human SK-MEL-1 cells assessed as increase in caspase-3/7 activity by measuring DEVD-pNA substrate cleavage at 3 uM after 24 hrs by Bradford dye binding assay; type: functional, cell-based; summary of the method: as §2
SK-MEL-1 [18] = assay: Induction of apoptosis in human SK-MEL-1 cells assessed as increase in caspase-8 activity by measuring IETD-pNA substrate cleavage up to 30 uM after 24 hrs by Bradford dye binding assay; type: functional, cell-based; summary of the method: as §2
SK-MEL-1 [19] = assay: Induction of apoptosis in human SK-MEL-1 cells assessed as increase in caspase-8 activity by measuring IETD-pNA substrate cleavage at 3 uM after 24 hrs by Bradford dye binding assay; type: functional, cell-based; summary of the method: as §2
SK-MEL-1 [20] = assay: Induction of apoptosis in human SK-MEL-1 cells assessed as increase in caspase-9 activity by measuring LEHD-pNA substrate cleavage up to 30 uM after 24 hrs by Bradford dye binding assay; type: functional, cell-based; summary of the method: as §2
SK-MEL-1 [21] = assay: Induction of apoptosis in human SK-MEL-1 cells assessed as increase in caspase-9 activity by measuring LEHD-pNA substrate cleavage at 3 uM after 24 hrs by Bradford dye binding assay; type: functional, cell-based; summary of the method: as §2
SK-MEL-1 [22] = assay: Induction of apoptosis in human SK-MEL-1 cells assessed as cleavage of main executioner caspase up to 30 uM after 24 hrs by Western blot method; type: functional, cell-based
Summary of the method: (§3)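 Cells were treated with increasing concentrations for 24 h and washed in PBS. Whole-cell lysates were used for pro-caspase-3. For cytochrome c, a cytosolic fraction was prepared: cells swelled in hypotonic HEPES buffer with 250 mM sucrose, were lysed through a 22-gauge needle, and spun at 1000×g then 105000×g (45 min, 4 °C). Both were probed by immunoblotting.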

SK-MEL-1 [23] = assay: Induction of apoptosis in human SK-MEL-1 cells assessed as increase in […] cytochrome c level by Western blot analysis; type: functional, cell-based; summary of the method: as §3
Bos taurus = organism: Bos taurus; assay: Inhibition of bovine tubulin polymerization measured at every 30 secs intervals for 50 mins in presence of GTP
Summary of the method: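 Purified bovine tubulin without MAPs was incubated in 80 mM PIPES pH 7.0 with 1 mM GTP, 1 mM EGTA, 1 mM MgCl2 and 10% glycerol at 37 °C, across several compound concentrations. A340 was recorded every 30 s for 50 min. Taxol (10 µM) and colchicine (5 µM) served as promotion and inhibition controls.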

SK-MEL-1 [24] = assay: Cytotoxicity against human SK-MEL-1 cells assessed as formation of unhealthy cells after 24 hrs by inverted phase contrast microscopic analysis; type: functional, cell-based
Summary of the method: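 Cells were grown in RPMI 1640 with 10% heat-inactivated FBS, 2 mM L-glutamine and penicillin/streptomycin (37 °C, 5% CO2). They were incubated with vehicle or increasing concentrations for 24 h, then imaged under an inverted phase-contrast microscope.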

`COc1cc(-c2oc3ccccc3c(=O)c2OC)ccc1O` was tested, and the IC50 (SK-MEL-1 [1]) was 79 µM.
With `COc1ccc2c(=O)c(OC)c(-c3ccc(OC)c(O)c3)oc2c1` the IC50 (SK-MEL-1 [1]) was 26.2 µM.
`O=c1c(O)c(-c2ccc(O)cc2)oc2ccccc12` showed an IC50 (SK-MEL-1 [1]) greater than 100 µM.
In the case of `COc1ccc2c(=O)c(OC)c(-c3ccc(O)c(OC)c3)oc2c1`, the IC50 (SK-MEL-1 [1]) is reported as 52 µM.
Compound `COc1ccc2c(=O)c(O)c(-c3ccc(O)c(OC)c3)oc2c1` has an IC50 (SK-MEL-1 [1]) of 37 µM.
With `O=c1c(O)c(-c2ccccc2O)oc2ccccc12` the IC50 (SK-MEL-1 [1]) was greater than 100 µM.
For `COc1ccc(-c2oc3ccccc3c(=O)c2O)cc1O`, the IC50 (SK-MEL-1 [1]) was 32.6 µM.
For `COc1c(-c2ccc(O)cc2)oc2ccccc2c1=O`, the IC50 (SK-MEL-1 [1]) was 91 µM.
For `COc1ccc2c(=O)c(O)c(-c3ccc(OC)c(O)c3)oc2c1`, the IC50 (SK-MEL-1 [1]) was 15.5 µM.
For `COc1cc(-c2oc3ccccc3c(=O)c2O)ccc1O`, the IC50 (SK-MEL-1 [1]) was 22 µM.
In the case of `COc1cc([C@@H]2c3cc4c(cc3[C@@H](O[C@@H]3O[C@@H]5CO[C@@H](C)O[C@H]5[C@H](O)[C@H]3O)[C@H]3COC(=O)[C@H]23)OCO4)cc(OC)c1O` [ETOPOSIDE], the IC50 (SK-MEL-1 [1]) is reported as 8 µM.
Compound `COc1ccc(-c2oc3ccccc3c(=O)c2OC)cc1O` has an Activity (SK-MEL-1 [2]) of 15.9%, an Activity (SK-MEL-1 [3]) of 9.2% and an Activity (SK-MEL-1 [4]) of 21.9%. It also gave an Activity (SK-MEL-1 [5]) of 24.4%, an Activity (SK-MEL-1 [6]) of 14.4% and an Activity (SK-MEL-1 [7]) of 30.7%. The Activity (SK-MEL-1 [8]) was 21.4%, the Activity (SK-MEL-1 [9]) was 23.7% and the Activity (SK-MEL-1 [10]) was 26.8%. The Activity (SK-MEL-1 [11]) was 37.9%, the Activity (SK-MEL-1 [12]) was 52.2% and the Activity (SK-MEL-1 [13]) was 20.2%. For the same compound, the Activity (SK-MEL-1 [14]) was “Active”, the Activity (SK-MEL-1 [15]) was “Active” and the Activity (SK-MEL-1 [16]) was “Active”. The Activity (SK-MEL-1 [17]) was “Active”, the Activity (SK-MEL-1 [18]) was “Active” and the Activity (SK-MEL-1 [19]) was “Active”. The Activity (SK-MEL-1 [20]) was “Active”, the Activity (SK-MEL-1 [21]) was “Active” and the Activity (SK-MEL-1 [22]) was “Active”. The Activity (SK-MEL-1 [23]) was “Dose-dependent effect”, the inhibition (Bos taurus) was “Dose-dependent effect” and the Activity (SK-MEL-1 [24]) was “Active”. For the same compound, the IC50 (SK-MEL-1 [1]) was 6.9 µM.
Work on `COc1c(-c2ccccc2O)oc2ccccc2c1=O` yielded an IC50 (SK-MEL-1 [1]) greater than 100 µM.
`COc1ccc2c(=O)c(OC)c(-c3ccc(O)cc3)oc2c1` showed an IC50 (SK-MEL-1 [1]) greater than 100 µM.
In the case of `COc1ccc2c(=O)c(O)c(-c3ccccc3O)oc2c1`, the IC50 (SK-MEL-1 [1]) is reported as greater than 100 µM.
In the case of `COc1ccc2c(=O)c(O)c(-c3ccc(O)cc3)oc2c1`, the IC50 (SK-MEL-1 [1]) is reported as greater than 100 µM.

From ChEMBL document CHEMBL4177605, “3'-Hydroxy-3,4'-dimethoxyflavone blocks tubulin polymerization and is a potent apoptotic inducer in human SK-MEL-1 melanoma cells” (Bioorg Med Chem, 2017)
